Data published in ChEMBL document CHEMBL4715918, “Syntheses and evaluation of acridone-naphthalimide derivatives for regulating oncogene PDGFR-β expression” (Bioorg Med Chem, 2021).

Columns and labels:
[1] = Toxicity in nude BALB/c mouse xenografted with human MCF7 cells assessed as spleen weight at 2.5 to 10 mg/kg, ip administered for 34 days; assay type: organism-based; conditions: in vivo, 816 h, dose 2.5-10 mg/kg, time 34 day
In short: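 Nude BALB/c females bearing subcutaneous MCF-7 xenografts were dosed ip once daily for 34 days at 2.5, 5.0 or 10 mg/kg, with saline vehicle (100 µL) as control. Body weight was recorded every 2 days. After euthanasia by cervical dislocation, heart, liver, spleen and kidney were removed and weighed.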

[2] = tested on: MCF7; assay: Antitumour activity against human MCF7 cells xenografted in nude BALB/c mouse assessed as tumour volume at 2.5 mg/kg, ip administered for 34 days (reference value: 1530 mm3); assay type: functional; conditions: time 34 day
[3] = tested on: MCF7; assay: Induction of cell cycle arrest in human MCF7 cells assessed as accumulation at G2/M phase after 48 hrs by propidium iodide staining based flow cytometric analysis; assay type: functional; conditions: dose 0.625-10 µM
In short: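 MCF-7 cells, 2 × 10^5/well, were pre-grown 12 h, then treated with 10, 5, 2.5, 1.25, 0.625 μM compound or DMSO. Cells were fixed in 75% ethanol at −20 °C overnight. Staining was 50 μg/mL PI with RNase A, 30 min at room temperature in the dark. Flow cytometry collected 10,000 events; phase distribution was determined.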

[4] = tested on: MCF7; assay: Antitumour activity against human MCF7 cells xenografted in ip dosed nude BALB/c mouse assessed as tumour growth inhibition administered for 34 days; assay type: functional, organism-based; conditions: dose 2.5-10 mg/kg, time 34.0 day
[5] = tested on: MCF7; assay: Antiinvasive activity in human MCF7 cells assessed as reduction in cell migration by microscopic method; assay type: functional, cell-based; conditions: dose […], time 24-48 hrs
In short: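 Scratch assay: MCF-7 seeded 300,000 cells/well, grown 24 h at 37 °C/5% CO2, then a cross-shaped scrape was made through the monolayer with a pipet tip. Cells were exposed to 5, 2.5, 1.25, 0.625, 0.3125 μM compound or DMSO control. Wounded areas were photographed by microscopy at 0, 24 and 48 h.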

[6] = tested on: MCF7; assay: Cytotoxicity against human MCF7 cells assessed as reduction in cell viability after 48 hrs by xcCELLigence RTCA analysis; assay type: functional, cell-based; conditions: MCF7, 48 h
In short: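 xCELLigence RTCA: MCF-7 cells were cultured on E-plates about 16 h, then treated with 0.625, 1.25, 2.5 μM compound or DMSO. Impedance was monitored for 90 h.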

Question: With `Cc1ccc2c(c1)c(=O)c1cc(C(=O)NCCCN(C)CCCN3C(=O)c4cccc5c(N6CCN(C)CC6)ccc(c45)C3=O)ccc1n2-c1ccc(C(=O)NCCCN(C)CCCN2C(=O)c3cccc4c(N5CCN(C)CC5)ccc(c34)C2=O)cc1` as the molecule, how does the Activity [1] read?
Answer: The Activity was “Non-Toxic”.

Question: What about the Activity [2] of the same molecule?
Answer: The Activity was 985.1 mm3.

Question: And the Activity [3]?
Answer: Its Activity is “Dose-dependent effect”.

Question: What about the Activity [4] of the same molecule?
Answer: The Activity was “Dose-dependent effect”.

Question: What about the Activity [5] of the same molecule?
Answer: The Activity was “Dose-dependent effect”.

Question: And the IC50 [6]?
Answer: The IC50 was 2740 nM.
